Screens as filed in PubChem BioAssay.
Shown are actives, neighbours in structure and some others; about 29% of the full set was active somewhere.
CYP2C19 inhib: blockers of cytochrome P450 2C19 activity – biochemical, luminescence, ADME assay, primary screen. P33261. CYP2C19 Supersomes, luciferin-H EGE luminescence, 30 min. inhibition, % at 5 µM. hit rate 21% among 96,000. AID 778, 2007;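 active = CYP2C19 inhibition above a set limit at 5 µM in the primary screen, cut at about 50% in these data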;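 also: plate controls were negative control wells for no effect and 2.5 mM tranylcypromine positive control for full effect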
Target sequence (P33261 whole entry, looked up): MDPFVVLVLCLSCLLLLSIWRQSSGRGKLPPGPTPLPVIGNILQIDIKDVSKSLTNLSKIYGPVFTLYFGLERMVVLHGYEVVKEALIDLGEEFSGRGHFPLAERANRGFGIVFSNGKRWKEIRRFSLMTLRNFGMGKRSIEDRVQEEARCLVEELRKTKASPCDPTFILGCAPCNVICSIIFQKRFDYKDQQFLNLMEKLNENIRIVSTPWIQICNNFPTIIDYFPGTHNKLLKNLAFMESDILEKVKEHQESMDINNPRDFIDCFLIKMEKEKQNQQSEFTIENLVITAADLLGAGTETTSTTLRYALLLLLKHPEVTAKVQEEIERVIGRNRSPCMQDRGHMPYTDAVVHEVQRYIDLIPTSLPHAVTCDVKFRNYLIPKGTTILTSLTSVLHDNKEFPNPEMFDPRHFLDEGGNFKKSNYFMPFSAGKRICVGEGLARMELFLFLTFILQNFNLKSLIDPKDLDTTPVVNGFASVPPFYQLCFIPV
CYP2C9 inhib: blockers of cytochrome P450 2C9 activity – biochemical, luminescence, ADME assay, primary screen; CYP2C9 Supersomes, luciferin-H conversion; inhibition, % at 5 µM; hit rate 20% among 96,000;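 active = blocking of liver enzyme CYP2C9 beyond about 50% at 5 µM, limit read from the data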
CYP2C19 activ: human CYP2C19 activators, primary screen, biochemical, luminescence. recombinant CYP2C19, luciferin-H EGE luminescence; active compounds read high; 0 = fully inhibited enzyme, 1 = untreated enzyme. activation factor at 5 µM. 96,000 tested, under 10 active. AID 1025, 2008;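 active = activation factor of at least 2 at 5 µM in the primary screen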;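 also: 0 = wells with 2.5 mM tranylcypromine and 1 = vehicle-only wells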
Ecoli WT expand: growth inhibitors of wild-type E. coli, primary screen, strain BW25113, expanded library, OD600. OD600 absorbance. growth inhibition, % at 100 µM. hit rate 0.15% among 98,000;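 active = growth inhibition above about 50% at one test dose, limit read from the data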;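 also: growth measured after 20 h incubation at 37 °C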
tolC growth inh: growth inhibitors of E. coli tolC mutant, primary screen, strain BW25113 ΔtolC::kan, 384-well; OD615; growth inhibition, % at 10 µM (by protocol); hit rate 2.2% among 65,000;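 active = growth inhibition at or above a cutoff equal to the mean over every tested compound plus 3 SD, cut at about 60% in these data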;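 also: growth measured after 20 h incubation at 37 °C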
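Material: E. coli BW25113 ΔtolC::kan, tolC deletion mutant strain. Measure: percent growth inhibition. Schedule: 37 °C, 20 h exposure. Doses: single-point testing at 10 µM. Signal: A615 absorbance measurement. Buffer or medium: kanamycin-containing LB broth (50 µg/mL).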
CYP2C9 act: human CYP2C9 activators, primary screen, biochemical, luminescence. Cytochrome P450 2C9 (Homo sapiens), P11712. recombinant CYP2C9, luciferin-H conversion; active compounds read high; factor 1 = untreated enzyme, 0 = blocked. activation factor at 5 µM. hit rate 1.4% among 96,000. AID 1024, 2008;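 active = activation factor of 2 or more for CYP2C9 at a 5 µM dose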;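 also: 0 = sulfaphenazole-blocked wells and 1 = vehicle-only wells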
The depositor's hits bear a star; . = no result shown.

SMILES	CYP2C19 inhib	CYP2C9 inhib	CYP2C19 activ	Ecoli WT expand	tolC growth inh	CYP2C9 act
COc1ccc(Cl)cc1NC(=O)CSc1nncn1-c1cccnc1	94*	34	0.1	2	14	0.7
Cn1c(N)c(C(=O)COC(=O)C2CCC(C(C)(C)C)CC2)c(=O)n(C)c1=O (stereo unspecified)	19	-32	0.8	3	.	1.3
CN(CCO)C(=O)CCC(=O)Nc1ccc(S(N)(=O)=O)cc1	-9	-25	1.1	3	-11	1.3
CCn1ccc(C(=O)Nc2ccc(Cl)cn2)n1	67*	39	0.3	8	-10	0.6
COc1cccc(C2=NOC(C(=O)Nc3ccc(C(C)=O)cc3)C2)c1 (stereo unspecified)	16	22	0.8	5	5	0.8
COc1cccc(N2C(=O)Nc3ccccc3C2(O)C(=O)NCc2ccc3c(c2)OCO3)c1 (stereo unspecified)	61*	9	0.4	5	2	0.9
CCOC(=O)c1ccc2ncc(C(=O)OCC)c(NCc3ccco3)c2c1	45	56*	0.6	-4	22	0.4
CC(=O)c1cc(OC(=O)c2ccncc2)ccc1OC(=O)c1ccncc1	90*	65*	0.1	-2	-18	0.3
COc1ccc(S(=O)(=O)N2CCC(C(N)=O)CC2)cc1	.	.	.	.	-13	.
CCCOC(=O)CCn1c(=S)oc2ccccc21	90*	43	0.1	-5	1	0.6
Cc1ccc(NC2SC(=O)N(Cc3cccc(C(=O)O)c3)C2=O)cc1 (stereo unspecified)	4	13	1	-4	-3	0.9
Cc1ccc(-c2nc(NC(=O)CSc3nnc4scc(-c5ccccc5)n34)ns2)cc1	.	.	.	.	34	.
Cc1ccc(-c2cc(C(F)F)n3ncc(C(=O)N4CCN(c5cccc(C)c5C)CC4)c3n2)cc1	0	68*	1	-14	.	0.3
CCn1c(SCc2cc(=O)[nH]c3ccccc23)nc2c1c(=O)n(C)c(=O)n2C	.	.	.	.	6	.
CCC1=Nc2cc(C(=O)NCCCOC)ccc2Sc2ccccc21	54*	40	0.5	1	.	0.6
Cc1ccc(-c2nn3c(-c4ccco4)nnc3c3ccccc23)cc1S(=O)(=O)N1CCOCC1	6	17	0.9	.	4	0.8
Cc1nc2ccc(NC(=O)c3cccs3)cc2c(=O)n1Cc1ccc(Cl)cc1	79*	68*	0.2	-13	.	0.3
Cc1ccc2cc(CN(CC3CCCO3)C(=O)C(C)C)c(=O)[nH]c2c1 (stereo unspecified)	.	.	.	7	-7	.
Cc1ccc(C(=O)NNC(=S)NC(=O)c2ccc(Cl)cc2)cc1	0	87*	1	-6	.	0.1
C=CCSc1nc(N)c2c(C)c(C)sc2n1	88*	58*	0.1	-11	20	0.4
N#Cc1ncc(C(F)(F)F)cc1Sc1ccc(N)cc1	96*	81*	0	5	.	0.2
CC(=O)N(Cc1c(C)nn(-c2ccccc2)c1Cl)c1ccc(Cl)cc1	90*	49	0.1	5	.	0.5
CCCOc1ccc2oc(=O)c3c(c2c1)CCCN3C(=O)CN(C)Cc1ccccc1	55*	86*	0.4	1	21	0.1
C=CCNc1cnn(CC(C)=O)c(=O)c1Br	7	-5	0.9	-2	.	1
CCOC(=O)N1CCC(NC(=O)c2cnn3c(C(F)(F)F)cc(-c4cccc(OC)c4)nc23)CC1	61*	58*	0.4	.	2	0.4
SMILES	CYP2C19 inhib	CYP2C9 inhib	CYP2C19 activ	Ecoli WT expand	tolC growth inh	CYP2C9 act
Cn1c(CNc2nc(-c3ccccc3)cs2)nnc1SCC(=O)N1CCc2ccccc21	37	33	0.6	2	15	0.7
C=CCOc1cccc(C2/C(=C(/O)c3ccc(F)cc3)C(=O)C(=O)N2CCN2CCOCC2)c1 (stereo unspecified)	9	2	0.9	0	-4	1
COc1ccc(-c2nn(-c3ccccc3)cc2/C=N/NS(=O)(=O)c2ccccc2)cc1	8	63*	0.9	-5	.	0.4
CCCC(=O)C1=C(O)C(C(=O)OC)C(C)(C)CC1=NC(C)(C)C (stereo unspecified)	-20	-18	1.2	9	.	1.2
COc1cc(S(=O)(=O)NCC2OCCc3ccccc32)ccc1-n1cnnn1 (stereo unspecified)	91*	53*	0.1	-4	.	0.5
COCCCNC(=O)c1ccc(Cn2c(=O)[nH]c3ccccc3c2=O)cc1	.	.	.	.	-6	.
O=C(Cn1ncc2c(=O)oc3ccccc3c21)NCCN1CCN(c2ccccc2F)CC1	4	35	1	1	-4	0.7
COC(=O)c1c(NC(=O)c2ccc(C)o2)sc2c1CCCCC2	-3	-1	1	8	63*	1
CCNC(=O)CC1SC(=Nc2ccccc2C)N(C)C1=O (stereo unspecified)	.	.	.	4	-15	.
COc1cc(C)nc(N2CCC(C(=O)NC3CCCCC3)CC2)n1	46	28	0.5	-5	-12	0.7
COc1ccccc1CO/N=C/NC(=O)c1c(OC)ccnc1Oc1ccc(F)cc1	97*	77*	0	-11	.	0.2
O=C(c1ccccc1Oc1ccccc1)N1CCN(c2ccccc2)CC1	96*	98*	0	2	41	0
O=C(NCc1ccncc1)Nc1ccccc1	54*	34	0.5	11	.	0.7
CC(=O)NC(NC(C)=O)c1ccc(N(C)C)cc1	.	.	.	.	-7	.
Cc1nnc2n(Cc3ccccc3)c(=O)c3c4c(sc3n12)CN(Cc1ccccc1)CC4	6	8	0.9	.	10	0.9
Cc1nn(Cc2ccc(F)cc2)c(C)c1NC(=O)c1cnn2cccnc12	41	-12	0.6	3	-4	1.1
N/C(Cc1ccc(Cl)c(Cl)c1)=N\OC(=O)c1cccs1	38	63*	0.6	39	.	0.4
O=C(Nc1nnc(C2CC2)s1)c1ccc(S(=O)(=O)c2ccccc2)cc1	-7	46	1.1	-13	.	0.5
O=C(NCCc1ccc(Cl)cc1)C1CCN(c2cnccn2)CC1	52*	66*	0.5	1	-8	0.3
COc1cccc(CN2C(=O)C3(C(C#N)=C(N)OC4=C3C(=O)CCC4)c3ccccc32)c1 (stereo unspecified)	23	66*	0.8	4	18	0.3
CCn1c(SCC(=O)Nc2cc(C)ccc2C)nc2c(c1=O)SC(C)C2 (stereo unspecified)	20	76*	0.8	-9	18	0.2
COc1ccc(Cc2nc(C(=O)Nc3ccc(Cl)cc3)cs2)cc1	83*	90*	0.2	-13	.	0.1
COc1ccccc1NC(=O)CN(Cc1ccco1)C(=O)c1ccc(-n2nc(C)cc2C)cc1	11	94*	0.9	-13	11	0.1
NCCCCCc1nnc(SCc2ccc(Cl)cc2Cl)o1	61*	37	0.4	39	.	0.6
